According to PubChem BioAssay:
The source made the active and inactive calls.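 How the source made its calls, unless noted: active means NADPH fluorescence slope more negative than the mean of all samples by about 3 SD, 99.7% confidence; inactive means the rest.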

The compounds below were run against Voltage-gated potassium channel subunit beta-2 (Rattus norvegicus) (UniProt P62483) (assay: enhancers of rat Kvbeta2 NADPH turnover – biochemical, NADPH fluorescence, primary screen (AID 623;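 further: fluorescence intensity change per second fitted from 20 to 320 s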)). Details: Recombinant KvBeta, NADPH fluorescence decrease slope, 10 min; at 10 µM; active compounds read low.
Chain of Voltage-gated potassium channel subunit beta-2 (Rattus norvegicus) (P62483 whole entry, looked up): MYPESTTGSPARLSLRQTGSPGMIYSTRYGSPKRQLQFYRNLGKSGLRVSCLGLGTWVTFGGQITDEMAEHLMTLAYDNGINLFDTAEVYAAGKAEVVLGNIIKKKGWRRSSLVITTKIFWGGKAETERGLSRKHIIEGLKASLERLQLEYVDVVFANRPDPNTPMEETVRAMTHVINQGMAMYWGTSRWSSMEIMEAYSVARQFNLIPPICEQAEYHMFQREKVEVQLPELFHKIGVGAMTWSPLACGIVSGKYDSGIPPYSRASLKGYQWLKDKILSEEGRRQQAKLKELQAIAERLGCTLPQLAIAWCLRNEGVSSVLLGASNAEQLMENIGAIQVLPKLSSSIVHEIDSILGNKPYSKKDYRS

NADPH fluorescence slope, inactive:
COc1cccc(C(=O)OC2CCCN(C)C2)c1 (stereo not given) -8.4e-05, FC(F)(F)c1cccc(N2CCc3cn[nH]c32)c1 -6.5e-05, Cc1cc(=O)oc(C)c1C(=O)NCCC1=CCCCC1 -3.7e-05, COCCNC(=O)C(C#N)c1nc2ccccc2nc1N1CCN(Cc2ccc3c(c2)OCO3)CC1 (stereo not given) -0.000128, Cc1cc(CC(=O)O)c(C)cc1CC(=O)O -0.000138, Nc1nc2n(n1)C(c1cccs1)CC(c1ccc(F)cc1)N2 (stereo not given) -0.000111, CCOC(=O)C1=Nc2ccccc2C1=[N+]=[N-] -4.9e-05, CCc1nc2c(sc3nc(N4CCOCC4)c4c(c32)CC(C)(C)OC4)c(=O)o1 -8.3e-05, CC(=O)/C(C#N)=C1\NC(=O)C(Cc2ccccc2Cl)S1 (stereo not given) -7e-05, COC(=O)/C=c1/s/c(=C(\C#N)C(=O)NCc2ccco2)n(-c2ccccc2)c1=O -3.8e-05, O=C(NCCCN1CCOCC1)C1(c2ccccc2)CCOCC1 -2.1e-05, CCN(CC)CCN1C(=O)C(=O)/C(=C(/O)c2c(C)[nH]c(C(=O)OC)c2C)C1c1ccccc1 (stereo not given) -4.8e-05, Cc1ccc(S(=O)(=O)c2cc3c(=O)n4cccc(C)c4nc3n(CC3CCCO3)c2=N)cc1 (stereo not given) -3.3e-05, COC(=O)C(NC(=O)c1ccco1)(Nc1nc(C)cs1)C(F)(F)F (stereo not given) -9.6e-05, CC(=O)C1=C(O)C(=O)N(c2ccc(Br)cn2)C1c1ccccc1F (stereo not given) -3.5e-05, Cc1ccc(S(=O)(=O)N(CC(O)CN2CCOCC2)c2cc(Cl)ccc2Cl)cc1 (stereo not given) -2.9e-05, CCNC(=O)COn1c(SCC(=O)NCC)nc2ccccc2c1=O -4.1e-05, CCCOc1cccc(C2/C(=C(/O)c3ccc(F)cc3)C(=O)C(=O)N2CCN(C)C)c1 (stereo not given) -2.8e-05, Cc1ccc(N(CN2C(=O)C3CC=CCC3C2=O)C(=O)c2ccco2)cc1Cl (stereo not given) -1.3e-05, O=c1[nH]cnc2c1cnn2Cc1ccccc1 -5.1e-05, COC(=O)C(NC(C)=O)(Nc1ccc(Br)cn1)C(F)(F)F (stereo not given) 3.7e-06, COC(=O)/C=c1/s/c(=C(/C#N)C(=O)N2CCCCC2)n(-c2ccccc2)c1=O -1.7e-05, O=c1c2sc3nc(N4CCOCC4)c4c(c3c2ncn1Cc1ccco1)CCCC4 -1.9e-05, COc1ccc(CC(=O)n2c(CC#N)nc3ccccc32)cc1OC -3.6e-05, CCN(CC)CCN1C(=O)C(O)=C(C(=O)c2cc3ccccc3o2)C1c1cccnc1 (stereo not given) -0.000135, COc1ccc(CSc2nnc3n(C)c(=O)c4c5c(sc4n23)CCCC5)cc1 -1.6e-05, CC(NC(=O)Nc1cccnc1)(C(F)(F)F)C(F)(F)F -0.000301, CCOC(=O)CSc1nnc(C)c(=O)[nH]1 -4.6e-05, O=S(=O)(/C=C/c1ccccc1)Nc1ccc2c(c1)OCO2 -9.8e-05, Cn1c(=O)c2c3c(sc2n2c(SCC(=O)c4ccccc4)nnc12)COC(C)(C)C3 1.2e-05, COc1cccc(C2C(C(=O)c3sc(C)nc3C)=C(O)C(=O)N2CCN2CCOCC2)c1OC (stereo not given) -0.000114, NC(=O)C1CCN(C2OC(=O)c3ccccc32)CC1 (stereo not given) -8.4e-05, CCCCOC(=O)c1[nH]c(C)c(C(=O)OC)c1C -1.9e-05, CCSc1nnc(NC(=O)C(C)(C(F)(F)F)C(F)(F)F)s1 -6.3e-05, Cc1ccc(N2C(=O)CC3(CC4C=CC3C4)C2=O)cc1 (stereo not given) -3.6e-05, Cn1c(NCC(O)c2ccccc2)nc2c1c(=O)n(Cc1ccc(Cl)cc1)c(=O)n2C (stereo not given) -4.1e-05, N#Cc1nc(-c2ccc(F)cc2)oc1N1CCCC1 -9.4e-06, COC(=O)/C(C#N)=C1/SC=C(C)N1c1ccccc1 -5.6e-05, COc1ccc2nc(/N=C(\N)NC(=O)C(C)(C)C)nc(C)c2c1 -3e-05, O=C(NCCCNCc1ccccc1)/C(=N\O)c1ccccc1 -5.4e-05

What follows are compounds tested against Muscarinic acetylcholine receptor M4 (Homo sapiens) (UniProt P08173) (assay: M4-linked GIRK flux change, two-sided – cell-based, HEK293 M4/GIRK, thallium flux, BTC-AM, M4 allosteric agonist project, primary screen (AID 625;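 active means fluorescence slope after compound addition differing from the mean of all tested samples at 99.7% confidence, mostly higher but some lower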;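 further: thallium influx through GIRK channels coupled to M4 in HEK293 cells with BTC-AM dye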)). Details: at 10 µM, actives lie on both sides.
Chain of Muscarinic acetylcholine receptor M4 (Homo sapiens) (P08173 whole entry, looked up): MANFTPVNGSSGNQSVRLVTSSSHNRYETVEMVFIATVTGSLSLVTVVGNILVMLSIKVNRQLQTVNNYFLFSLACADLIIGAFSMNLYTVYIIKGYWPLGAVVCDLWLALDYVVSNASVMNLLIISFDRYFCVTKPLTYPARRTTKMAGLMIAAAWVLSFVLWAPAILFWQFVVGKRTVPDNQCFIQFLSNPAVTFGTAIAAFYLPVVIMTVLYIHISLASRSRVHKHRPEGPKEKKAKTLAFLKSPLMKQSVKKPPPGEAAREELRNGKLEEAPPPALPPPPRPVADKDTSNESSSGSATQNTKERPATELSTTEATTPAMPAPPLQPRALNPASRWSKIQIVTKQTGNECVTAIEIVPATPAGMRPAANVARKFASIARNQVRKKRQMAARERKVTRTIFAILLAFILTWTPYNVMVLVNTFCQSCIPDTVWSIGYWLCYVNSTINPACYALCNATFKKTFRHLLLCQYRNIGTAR
Procedure, shortened: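 System: HEK293 cells with M4 receptor and GIRK channels | Incubation: Cells overnight at 37 °C, BTC-AM loading 1 h, reads 2 min total | Technique: Kinetic BTC-AM fluorescence sampled at 1 Hz, 10 s pre-addition baseline | Measure: Post-addition slope, 15–24 s, of baseline-normalized fluorescence | Control set: Carbachol positive, DMSO negative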

Fluorescence slope, inactive:
COc1cccc(C(=O)OC2CCCN(C)C2)c1 (stereo not given) 0.00427, FC(F)(F)c1cccc(N2CCc3cn[nH]c32)c1 0.00449, Cc1cc(=O)oc(C)c1C(=O)NCCC1=CCCCC1 0.00474, COCCNC(=O)C(C#N)c1nc2ccccc2nc1N1CCN(Cc2ccc3c(c2)OCO3)CC1 (stereo not given) 0.00436, Cc1cc(CC(=O)O)c(C)cc1CC(=O)O 0.00496, Nc1nc2n(n1)C(c1cccs1)CC(c1ccc(F)cc1)N2 (stereo not given) 0.00473, CCOC(=O)C1=Nc2ccccc2C1=[N+]=[N-] 0.00733, CCc1nc2c(sc3nc(N4CCOCC4)c4c(c32)CC(C)(C)OC4)c(=O)o1 0.00481, CC(=O)/C(C#N)=C1\NC(=O)C(Cc2ccccc2Cl)S1 (stereo not given) 0.00568, COC(=O)/C=c1/s/c(=C(\C#N)C(=O)NCc2ccco2)n(-c2ccccc2)c1=O 0.00374, O=C(NCCCN1CCOCC1)C1(c2ccccc2)CCOCC1 0.0058, CCN(CC)CCN1C(=O)C(=O)/C(=C(/O)c2c(C)[nH]c(C(=O)OC)c2C)C1c1ccccc1 (stereo not given) 0.0049, Cc1ccc(S(=O)(=O)c2cc3c(=O)n4cccc(C)c4nc3n(CC3CCCO3)c2=N)cc1 (stereo not given) 0.00435, COC(=O)C(NC(=O)c1ccco1)(Nc1nc(C)cs1)C(F)(F)F (stereo not given) 0.00502, CC(=O)C1=C(O)C(=O)N(c2ccc(Br)cn2)C1c1ccccc1F (stereo not given) 0.00688, Cc1ccc(S(=O)(=O)N(CC(O)CN2CCOCC2)c2cc(Cl)ccc2Cl)cc1 (stereo not given) 0.00509, CCNC(=O)COn1c(SCC(=O)NCC)nc2ccccc2c1=O 0.00588, CCCOc1cccc(C2/C(=C(/O)c3ccc(F)cc3)C(=O)C(=O)N2CCN(C)C)c1 (stereo not given) 0.00611, Cc1ccc(N(CN2C(=O)C3CC=CCC3C2=O)C(=O)c2ccco2)cc1Cl (stereo not given) 0.00483, O=c1[nH]cnc2c1cnn2Cc1ccccc1 0.00657, COC(=O)C(NC(C)=O)(Nc1ccc(Br)cn1)C(F)(F)F (stereo not given) 0.00445, COC(=O)/C=c1/s/c(=C(/C#N)C(=O)N2CCCCC2)n(-c2ccccc2)c1=O 0.00519, O=c1c2sc3nc(N4CCOCC4)c4c(c3c2ncn1Cc1ccco1)CCCC4 0.00575, COc1ccc(CC(=O)n2c(CC#N)nc3ccccc32)cc1OC 0.00563, CCN(CC)CCN1C(=O)C(O)=C(C(=O)c2cc3ccccc3o2)C1c1cccnc1 (stereo not given) 0.00445, COc1ccc(CSc2nnc3n(C)c(=O)c4c5c(sc4n23)CCCC5)cc1 0.00522, CC(NC(=O)Nc1cccnc1)(C(F)(F)F)C(F)(F)F 0.00556, CCOC(=O)CSc1nnc(C)c(=O)[nH]1 0.0066, O=S(=O)(/C=C/c1ccccc1)Nc1ccc2c(c1)OCO2 0.00384, Cn1c(=O)c2c3c(sc2n2c(SCC(=O)c4ccccc4)nnc12)COC(C)(C)C3 0.00374, COc1cccc(C2C(C(=O)c3sc(C)nc3C)=C(O)C(=O)N2CCN2CCOCC2)c1OC (stereo not given) 0.00521, NC(=O)C1CCN(C2OC(=O)c3ccccc32)CC1 (stereo not given) 0.0046, CCCCOC(=O)c1[nH]c(C)c(C(=O)OC)c1C 0.00588, CCSc1nnc(NC(=O)C(C)(C(F)(F)F)C(F)(F)F)s1 0.00486, Cc1ccc(N2C(=O)CC3(CC4C=CC3C4)C2=O)cc1 (stereo not given) 0.00482, Cn1c(NCC(O)c2ccccc2)nc2c1c(=O)n(Cc1ccc(Cl)cc1)c(=O)n2C (stereo not given) 0.00426, N#Cc1nc(-c2ccc(F)cc2)oc1N1CCCC1 0.0076, COC(=O)/C(C#N)=C1/SC=C(C)N1c1ccccc1 0.00543, COc1ccc2nc(/N=C(\N)NC(=O)C(C)(C)C)nc(C)c2c1 0.00616, O=C(NCCCNCc1ccccc1)/C(=N\O)c1ccccc1 0.00368
